# Test results reported in ChEMBL document CHEMBL3997841, “Continued optimization of the M5 NAM ML375: Discovery of VU6008667, an M5 NAM with high CNS penetration and a desired short half-life in rat for addiction studies” (Bioorg Med Chem Lett, 2017).
# Tests used:
# [1] = biological target: T1, Muscarinic acetylcholine receptor M5 (Homo sapiens, UniProt P08912); assay: Negative allosteric modulation of human M5 receptor expressed in CHO cells assessed as inhibition of acetyl choline-induced calcium mobilization preincubated for 150 secs followed by acetyl choline addition by Fluo-4-AM dye based fluorescence assay; type: functional, cell-based
# T1 sequence (P08912 whole entry): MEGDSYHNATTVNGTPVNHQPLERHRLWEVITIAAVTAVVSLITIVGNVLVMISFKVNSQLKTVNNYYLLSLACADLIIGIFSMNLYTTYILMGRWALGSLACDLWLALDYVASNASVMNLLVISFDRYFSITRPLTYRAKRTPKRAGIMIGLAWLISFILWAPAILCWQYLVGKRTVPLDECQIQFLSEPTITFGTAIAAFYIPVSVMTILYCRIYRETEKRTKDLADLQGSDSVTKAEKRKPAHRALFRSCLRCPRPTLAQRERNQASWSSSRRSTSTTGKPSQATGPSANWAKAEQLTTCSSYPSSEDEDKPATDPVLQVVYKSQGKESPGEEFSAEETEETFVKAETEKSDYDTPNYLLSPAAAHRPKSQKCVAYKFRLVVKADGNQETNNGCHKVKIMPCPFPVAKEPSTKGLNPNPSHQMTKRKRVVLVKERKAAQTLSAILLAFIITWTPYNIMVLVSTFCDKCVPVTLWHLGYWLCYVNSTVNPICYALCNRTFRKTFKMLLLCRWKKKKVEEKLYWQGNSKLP
# Procedure, shortened: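 Intracellular calcium mobilization in CHO cells stably transfected with human M5 receptor, run in the presence of an ACh EC80 concentration; values are means of at least three independent determinations, each performed in triplicate.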
# [2] = (§1) Fraction unbound in human plasma at 5 uM after 4 hrs by LC-MS/MS based equilibrium dialysis method; type: ADME, cell-free
# [3] = (§2) Fraction unbound in rat plasma at 5 uM after 4 hrs by LC-MS/MS based equilibrium dialysis method; type: ADME, cell-free
# [4] = Clearance in rat plasma by LC/MS/MS analysis; type: ADME
# [5] = Elimination half life in rat by LC-MS/MS analysis; type: ADME; settings: in vivo, read-out: beta t1/2
# [6] = biological target: T2, Muscarinic acetylcholine receptor M5 (Homo sapiens) (UniProt P08912); assay: Negative allosteric modulation of human M5 receptor expressed in CHO cells assessed as inhibition of acetyl choline-induced calcium mobilization at 10 uM preincubated for 150 secs followed by acetyl choline addition by Fluo-4-AM dye based fluorescence assay relative to acetyl choline; values are per cent of control
# T2 sequence (whole entry): T1 sequence (P08912 whole entry)
# [7] = Aqueous solubility of the compound; type: physicochemical; settings: buffer
# [8] = Selectivity ratio of IC50 for rat M5 receptor expressed in CHO cells to IC50 for human M5 receptor expressed in CHO cells; type: cell-based
# [9] = biological target: T3, Muscarinic acetylcholine receptor M5 (Rattus norvegicus, UniProt P08911); assay: Negative allosteric modulation of rat M5 receptor expressed in CHO cells assessed as inhibition of acetyl choline-induced calcium mobilization preincubated for 150 secs followed by acetyl choline addition by Fluo-4-AM dye based fluorescence assay; type: functional, cell-based
# T3 sequence (P08911 whole entry): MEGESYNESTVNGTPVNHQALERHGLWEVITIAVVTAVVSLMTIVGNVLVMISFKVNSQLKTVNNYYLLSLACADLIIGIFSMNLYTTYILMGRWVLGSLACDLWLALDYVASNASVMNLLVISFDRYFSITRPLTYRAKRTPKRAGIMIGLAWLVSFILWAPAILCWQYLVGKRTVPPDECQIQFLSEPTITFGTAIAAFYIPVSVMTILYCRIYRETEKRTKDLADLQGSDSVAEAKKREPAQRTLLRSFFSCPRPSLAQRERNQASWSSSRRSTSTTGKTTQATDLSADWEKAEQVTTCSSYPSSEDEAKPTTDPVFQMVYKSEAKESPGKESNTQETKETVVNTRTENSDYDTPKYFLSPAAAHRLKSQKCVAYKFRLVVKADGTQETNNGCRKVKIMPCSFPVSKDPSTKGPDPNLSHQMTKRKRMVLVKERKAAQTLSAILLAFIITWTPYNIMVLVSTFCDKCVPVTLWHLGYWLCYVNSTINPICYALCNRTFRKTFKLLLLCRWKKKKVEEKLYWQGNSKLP
# Procedure, shortened: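 Calcium mobilization assay in CHO cells stably transfected with rat M5 receptor; data are means of at least three independent determinations done in triplicate.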
# Plasma [10] = assay: as §1; type: ADME, cell-free; settings: 4 h, 5 µM
# Plasma [11] = assay: as §2; type: ADME, cell-free; settings: 4 h, 5 µM
# Brain = assay: Fraction unbound in rat brain at 1 uM after 4 hrs by LC-MS/MS based equilibrium dialysis method; type: ADME, tissue-based
# [12] = Volume of distribution at steady state in rat at 1 mg/kg, iv or 3 mg/kg, po by LC-MS/MS analysis; type: ADME, organism-based; settings: in vivo, read-out: Vdss
# [13] = Clearance in rat at 1 mg/kg, iv or 3 mg/kg, po by LC-MS/MS analysis; type: ADME, organism-based; settings: in vivo
# Rattus norvegicus = assay: Oral bioavailability in rat at 3 mg/kg by LC-MS/MS analysis; type: ADME, organism-based; settings: in vivo
# [14] = biological target: T4, Muscarinic acetylcholine receptor M5 (Rattus norvegicus) (UniProt P08911); assay: Negative allosteric modulation of rat M5 receptor expressed in CHO cells assessed as inhibition of acetyl choline-induced calcium mobilization at 10 uM preincubated for 150 secs followed by acetyl choline addition by Fluo-4-AM dye based fluorescence assay relative to acetyl choline; values are per cent of control
# T4 sequence (whole entry): T3 sequence (P08911 whole entry)
SMILES,IC50 ([1]; read-out: IC50) [µM],IC50 ([1]; read-out: pIC50 (converted)) [µM],"fraction unbound at 4 h, 5 µM [2]","fraction unbound at 4 h, 5 µM [3]",clearance [4] [mL/min/kg],half-life [5] [min],residual activity [6] [%],solubility [7] [µg/mL],Ratio IC50 [8],IC50 [9] [µM],Fu (Plasma [10]),Fu (Plasma [11]),Fu (Brain),Vd [12] [L/kg],clearance [13] [mL/min/kg],F (Rattus norvegicus) [%],residual activity [14] [%]
O=C(c1ccc(F)c(F)c1)N1CCN2C(=O)c3ccccc3[C@@]12c1ccc(N2CC[C@@H](F)C2)cc1,3.09,3.02,< 0.01,< 0.01,> 70,< 30,3.3,–,–,–,–,–,–,–,–,–,–
O=C(c1ccc(F)c(F)c1)N1CCN2C(=O)c3ccccc3[C@@]12c1ccc(N2CCC(F)(F)CC2)cc1,1.82,–,< 0.01,< 0.01,> 70,< 30,3.1,10000,2,–,–,–,–,–,–,–,–
O=C(c1ccc(F)c(F)c1)N1CCN2C(=O)c3ccccc3[C@@]12c1ccc(N2CC3(C2)CC(F)(F)C3)cc1,> 10,–,< 0.01,< 0.01,> 70,< 30,26.2,–,–,–,–,–,–,–,–,–,–
O=C(c1ccc(F)c(F)c1)N1CCN2C(=O)c3ccccc3[C@@]12c1ccc(N2CCC(C(F)(F)F)CC2)cc1,3.42,–,< 0.01,< 0.01,> 70,< 30,3.2,–,–,–,–,–,–,–,–,–,–
O=C(c1ccc(F)c(F)c1)N1CCN2C(=O)c3ccccc3[C@@]12c1ccc(N2CCCCC2C(F)(F)F)cc1 (some centres not stated),5.7,–,< 0.01,< 0.01,> 70,< 30,2.6,–,–,–,–,–,–,–,–,–,–
O=C(c1ccc(F)c(F)c1)N1CCN2C(=O)c3ccccc3[C@@]12c1ccc(Cl)cc1,–,–,–,–,–,–,2.3,< 10,–,–,–,–,–,–,–,–,–
N#CC1CCCN(c2ccc([C@@]34c5ccccc5C(=O)N3CCN4C(=O)c3ccc(F)c(F)c3)cc2)C1 (some centres not stated),–,–,< 0.01,< 0.01,> 70,< 30,26.3,–,–,–,–,–,–,–,–,–,–
Cc1cc([C@@]23c4ccccc4C(=O)N2CCN3C(=O)c2ccc(F)c(F)c2)ccc1Cl,–,–,–,–,–,–,–,–,–,1.6,0.006,0.014,0.003,7.4,82,17,2.6
O=C(c1ccc(F)c(F)c1)N1CCN2C(=O)c3ccccc3[C@@]12c1ccc(N2CCCC(F)(F)C2)cc1,1.46,–,< 0.01,< 0.01,> 70,< 30,3.1,10000,2,–,–,–,–,–,–,–,–
CC1Cc2ccccc2N1c1ccc([C@@]23c4ccccc4C(=O)N2CCN3C(=O)c2ccc(F)c(F)c2)cc1 (some centres not stated),4.55,4.47,< 0.01,< 0.01,> 70,< 30,27,–,–,–,–,–,–,–,–,–,–
O=C(c1ccc(F)c(F)c1)N1CCN2C(=O)c3ccccc3[C@@]12c1ccc(N2CCC(F)CC2)cc1,4.28,–,< 0.01,< 0.01,> 70,< 30,13.6,–,–,–,–,–,–,–,–,–,–
O=C(c1ccc(F)c(F)c1)N1CCN2C(=O)c3ccccc3[C@@]12c1ccc(N2CCCCC2)cc1,6.04,–,< 0.01,< 0.01,> 70,< 30,10.5,–,–,–,–,–,–,–,–,–,–
O=C(c1ccc(F)c(F)c1)N1CCN2C(=O)c3ccccc3[C@@]12c1ccc(NC2CCC2)cc1,6.92,6.76,< 0.01,< 0.01,> 70,< 30,25.5,–,–,–,–,–,–,–,–,–,–
O=C(c1ccc(F)c(F)c1)N1CCN2C(=O)c3ccccc3[C@@]12c1ccc(N2CCC[C@H]2c2cccnc2)cc1,3.5,–,< 0.01,< 0.01,> 70,< 30,6,–,–,–,–,–,–,–,–,–,–
CC1CCCN(c2ccc([C@@]34c5ccccc5C(=O)N3CCN4C(=O)c3ccc(F)c(F)c3)cc2)C1 (some centres not stated),–,–,< 0.01,< 0.01,> 70,< 30,3.6,–,–,–,–,–,–,–,–,–,–
O=C(c1ccc(F)c(F)c1)N1CCN2C(=O)c3ccccc3[C@@]12c1ccc(N2CCCC(F)C2)cc1 (some centres not stated),6.36,–,< 0.01,< 0.01,> 70,< 30,6.9,–,–,–,–,–,–,–,–,–,–
O=C(c1ccc(F)c(F)c1)N1CCN2C(=O)c3ccccc3[C@@]12c1ccc(N2CCc3ccccc3C2)cc1,8.21,7.76,< 0.01,< 0.01,> 70,< 30,20.1,–,–,–,–,–,–,–,–,–,–
CCOC(=O)N1CCN(c2ccc([C@@]34c5ccccc5C(=O)N3CCN4C(=O)c3ccc(F)c(F)c3)cc2)CC1,–,–,< 0.01,< 0.01,> 70,< 30,7.5,–,–,–,–,–,–,–,–,–,–
CN(c1ccc([C@@]23c4ccccc4C(=O)N2CCN3C(=O)c2ccc(F)c(F)c2)cc1)C1CCC1,–,–,< 0.01,< 0.01,> 70,< 30,2.6,10000,–,–,–,–,–,–,–,–,–
